# Bioassay records: PubChem, several laboratories
# An excerpt weighted towards active compounds, which were near 1.6% of everything screened.
# proKLK7 act = activators of human kallikrein-7 zymogen | P49862 | purified proKLK7, EDANS-DABCYL substrate fluorescence; 100% is mature enzyme control, 0% vehicle | activation, % at 7 µM | actives 0.9% (n = 370,000) | AID 652039;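 active = activation above the mean of all tested compounds plus 3 SD, computed per campaign excluding outliers beyond control limits, cut at about 13% in these data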
# Target sequence (P49862 whole entry, looked up): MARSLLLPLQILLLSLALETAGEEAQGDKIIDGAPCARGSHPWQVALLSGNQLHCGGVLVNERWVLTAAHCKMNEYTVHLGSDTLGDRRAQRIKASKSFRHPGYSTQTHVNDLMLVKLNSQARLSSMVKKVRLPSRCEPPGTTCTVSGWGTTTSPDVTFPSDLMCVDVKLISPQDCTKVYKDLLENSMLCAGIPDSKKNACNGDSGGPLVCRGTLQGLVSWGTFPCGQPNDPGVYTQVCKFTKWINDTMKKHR
# Neddyl block = blocks human cullin neddylation | P61081+Q13564 | TR-FRET cullin neddylation, biochemical | calls only at 25 µM | actives 0.58% (n = 360,000); in the data active = inhibition above about 36%
# proCasp3 act = activators of human procaspase-3. P42574. recombinant procaspase-3 D3A, Ac-DEVD-pNA absorbance 405 nm. activation, % at 8.5 µM. actives 0.11% (n = 330,000);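 active = activation above the mean of all tested compounds plus 3 SD, cut at about 21% in these data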;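 note: 0% = DMSO alone and 100% = DMSO wells spiked with extra 5 µM PC-3 D3A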
#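 Assay system: Autoprocessing-dead procaspase-3 D3A mutant enzyme; also added: Ac-DEVD-pNA; doses: one concentration, 8.5 µM nominal, 0.8% DMSO; times: 1 h compound preincubation, 2 h substrate hydrolysis at 25 °C; technique: 405 nm absorbance of p-nitroaniline, reads at 0 and 120 min; measure: % activation between DMSO and enzyme-spiked controls; repeats: single replicate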
# proCasp7 act = counter-screen for procaspase-3 activators: activators of human procaspase-7. P55210. recombinant procaspase-7, Ac-DEVD-pNA absorbance 405 nm; D23A/D198A/D206A triple mutant, cannot self-cleave; scale: DMSO 0, 5 µM enzyme 100. activation, % at 8.5 µM. actives 0.093% (n = 330,000). AID 463210;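 active = percent activation above the screen-wide mean plus 3 SD, cut at about 25% in these data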
#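 Assay system – Uncleavable procaspase-7 mutant enzyme · Quantity – 2 µM procaspase-7 mutant as dispensed · Times – 1 h preincubation, 2 h reaction · Dosing – single nominal 8.5 µM compound dose, 0.8% DMSO final · Buffer or medium – Zinc-free 50 mM HEPES buffer, pH 7.4, with NaCl and Triton X-100 · Detection – Epi-absorbance of released pNA at 405 nm, two timepoints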
# proKLK7 act conf = confirmation of human kallikrein-7 zymogen activators; purified proKLK7, EDANS-DABCYL substrate fluorescence; scaled: vehicle 0, mature enzyme 100; activation, % at 7 µM; shares compounds with proKLK7 act; actives 68% (n = 3,200); AID 686949;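 active = activation, as change over the incubation, above the mean of all tested compounds plus 3 SD, cut at about 13% in these data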
# EDANS-DABCYL int = optically interferes with EDANS-DABCYL signal, flagging KLK7 hits; shares compounds with proKLK7 act; EDANS-DABCYL substrate fluorescence interference, no enzyme, 4 h; solvent 0%, active enzyme control 100%; activation, % at 7 µM; actives 80% (n = 3,200);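 active = activation above the all-compound mean plus 3 SD, ignoring values outside control-based bounds, cut at about 4.8% in these data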;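 note: value is the 4 h activation minus the activation read at time zero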
# EDANS interf = EDANS fluorescence interference in dose response, no enzyme. EDANS-DABCYL peptide fluorescence interference. actives 20% (n = 250). EC50, µM. shares compounds with proKLK7 act;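 active = compounds that raise the fluorescence signal in this interference counterscreen, with EC50 at or below 10 µM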;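 note: intact quenched peptide substrate alone read at 355 nm excitation and 520 nm emission; signal is fluorescence gain from T0 to T4 after four hours at room temperature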
# Numbers without * were called inactive; i = inactive; / = not tested or not shown.
SMILES,proKLK7 act,Neddyl block,proCasp3 act,proCasp7 act,proKLK7 act conf,EDANS-DABCYL int,others
COc1ccc(-c2ccnc3c(C#N)cnn23)cc1,59.8*,/,-7.0,0.6,68.8*,84.9*,
COc1ccc(C2=NC(C)(C)Cc3cc(OC)c(OC)cc32)cc1,22.5*,i,-2.1,-3.0,8.7,7.1*,
Fc1ccc2cnc(CCO[C@H]3CCCCO3)cc2c1,0.1,i,3.5,-6.3,/,/,
CN(C)Cc1c(O)ccc2c3c(c(=O)oc12)CCCCC3,48.3*,i,4.7,7.3,56.9*,78.0*,
COC(=O)c1cc(=O)c2cccc(OC)c2[nH]1,195.7*,/,7.2,8.8,77.2*,76.8*,
CCOC(=O)NN1C(=O)c2ccccc2NC12CCCC2,6.8,/,-2.5,-2.7,/,/,
N#Cc1nc(-c2cccs2)oc1NCCN1CCOCC1,27.8*,/,5.4,0.0,42.5*,39.1*,
COC(=O)C1=CC(=O)C=C(OC)[C@@]12Oc1cc(C)cc(OC)c1C2=O,1.8,/,/,/,/,/,
O=C1Nc2ccc(S(=O)(=O)N(CCO)CCO)c3cccc1c23,44.6*,/,/,/,42.1*,50.4*,
CN(CC(=O)Nc1ccccc1Cl)C(=O)c1ccc(N2C(=O)CCC2=O)cc1,-0.3,i,/,/,/,/,
CCN(CC(=O)NCc1cccs1)C(=O)/C=C/c1ccc(OC)cc1OC,0.4,i,1.0,-2.7,/,/,
CCN(CC)C(=O)[C@H]1C[C@H](CC(=O)NCCN2CCOCC2)C(=O)N2CCc3c([nH]c4cc(-c5ccco5)ccc34)[C@]12C,120.4*,/,-6.5,13.0,148.5*,194.5*,
COc1ccc(Oc2c(C)oc3c(CN(C)C)c(O)ccc3c2=O)cc1,14.2*,/,4.4,7.1,31.9*,31.0*,
COc1ccccc1N1CCN(C2=Nc3cccc4cccc2c34)CC1,2.9,i,-7.9,-15.0,/,/,
O=C(Nc1ccccc1)c1ccccc1N=Cc1cccc(O)c1,31.6*,/,2.1,-5.4,15.4*,16.7*,
Cc1nc(-c2ccccc2)ccc1C(=O)O,-0.2,i,7.1,-0.9,/,/,
Cc1c(O)ccc2c(CC(=O)N[C@@H](Cc3ccccc3)C(=O)O)cc(=O)oc12,36.2*,/,/,/,64.8*,61.3*,
CN(C)c1oc(-c2cccs2)nc1C#N,38.7*,/,-2.1,13.7,65.3*,81.9*,
Nc1nc2ccc(Cl)cc2cc1C(=O)NCCc1ccc(Cl)cc1Cl,-0.5,i,/,/,/,/,
CCOC(=O)N1CCN(C2=Nc3cccc4cccc2c34)CC1,54.9*,i,-7.6,-2.8,18.3*,28.2*,
COC[C@H]1CCCN1c1ccc2c(c1)O[C@H]1CCN(C1)S2(=O)=O,0.1,/,/,/,/,/,
CCN(CC)C(=O)[C@H]1C[C@H](CC(=O)NCc2ccco2)C(=O)N2CCc3c([nH]c4cc(-c5ccco5)ccc34)[C@]12C,111.8*,/,-6.4,4.1,44.0*,50.8*,
CN(C)C(=O)COc1ccc2cc(-c3ccccc3)c(=O)oc2c1,33.2*,i,-8.6,9.0,66.2*,73.5*,
COc1ccc(CN2C(=O)c3ccccc3C2=O)cc1C(=O)N(C)CC(=O)Nc1ccc(F)cc1,-0.4,i,-2.8,-1.6,/,/,
CCCCS(=O)(=O)NCC1CCN(C(=O)C(=O)c2cc3ccccc3o2)CC1,1.1,/,/,/,/,/,
Cc1c(C)c2c(OCC(=O)O)cc3c(c2oc1=O)CCC(C)(C)O3,33.2*,/,8.4,13.6,60.7*,72.7*,
COc1ccc(-c2nc3ccccc3c(=O)n2CCCN2CCOCC2)cc1,-0.1,i,-2.0,-4.7,/,/,
COc1cccc(C(O)c2nc(-c3cncnc3)cs2)c1 (stereo not given),-0.1,i,/,/,/,/,
